Experiments:
[1] = Plasma lipid-lowering activity at a dosage of 0.001% in the diet in KKAy mice; format: functional, Mus musculus
Procedure, shortened: (§1)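 KKAy mice (9–13 weeks old), five per group, on powdered CE-2 diet containing compound at 0.001, 0.005 or 0.01% for 4 d. Plasma triglyceride from orbital-vein blood measured enzymatically and reported as maximum percent reduction from control; Dunnett's test; less than 10% reduction flagged.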

[2] = Plasma glucose-lowering activity at a dosage of 0.001% in the diet in KKAy mice; format: functional, Mus musculus
Procedure, shortened: (§2)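 KKAy mice (9–13 weeks old), five per group, grouped by blood glucose after 3 d on powdered CE-2 chow. Dietary admixture at 0.001, 0.005 or 0.01% for 4 d, food and water ad libitum. Orbital-vein plasma glucose measured enzymatically and expressed as maximum percent reduction versus control; Dunnett's test.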

[3] = Plasma glucose-lowering activity at a dosage of 0.005% in the diet in KKA(y) mice.; format: functional, Mus musculus; procedure, shortened: as §2
[4] = Plasma lipid-lowering activity at a dosage of 0.005% in the diet in KKA(y) mice.; format: functional, Mus musculus; procedure, shortened: as §1
[5] = species: Mus musculus; assay: Effective dose for 25% reduction in plasma glucose-lowering activity of KKAy mice; format: functional
Procedure, shortened: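 KKAy mice (9–13 weeks old), five per group, allocated by blood glucose after 3 d on powdered CE-2 chow. Compounds given as dietary admix at three levels chosen from first screening, 4 d ad libitum. Orbital-vein plasma glucose assayed enzymatically. Dose in mg/kg/d computed from food intake and body weight; ED25 derived by linear regression.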

[6] = Plasma lipid-lowering activity at a dosage of 0.01% in the diet in KKAy mice; format: functional, Mus musculus; procedure, shortened: as §1
[7] = species: Mus musculus; assay: Effective dose for 25% reduction in plasma lipid-lowering activity in KKAy mice; format: functional
Procedure, shortened: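 Male/female not stated; KKAy mice, 9–13 weeks old, fed powdered CE-2 chow 3 d, grouped (five per group) by blood glucose. Compounds given as dietary admixture at three levels (0.01, 0.005 or 0.001% in diet) for 4 d. Orbital-vein plasma triglyceride measured enzymatically as % reduction vs control; dose (mg/kg/d) from food intake and body weight; ED25 by linear regression.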

[8] = species: Rattus norvegicus; assay: Effective dose for 25% reduction in plasma glucose-lowering activity in Wistar fatty rats; format: functional
Procedure, shortened: (§3)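 Wistar fatty rats (10–15 weeks old), five per group, allocated by plasma glucose and triglyceride. Oral dosing by stomach tube once daily for 6 d at three doses, suspended in 0.5% methyl cellulose; CE-2 pellets and water ad libitum. Tail-vein plasma glucose measured; ED25 taken from the three-dose response by linear regression.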

[9] = molecular target: T1, RXR alpha/PPAR gamma (Homo sapiens, UniProt P19793+P37231); assay: Transcriptional activation in COS cells expressing PPAR gamma and RXR alpha
T1 sequence (P37231 whole entry): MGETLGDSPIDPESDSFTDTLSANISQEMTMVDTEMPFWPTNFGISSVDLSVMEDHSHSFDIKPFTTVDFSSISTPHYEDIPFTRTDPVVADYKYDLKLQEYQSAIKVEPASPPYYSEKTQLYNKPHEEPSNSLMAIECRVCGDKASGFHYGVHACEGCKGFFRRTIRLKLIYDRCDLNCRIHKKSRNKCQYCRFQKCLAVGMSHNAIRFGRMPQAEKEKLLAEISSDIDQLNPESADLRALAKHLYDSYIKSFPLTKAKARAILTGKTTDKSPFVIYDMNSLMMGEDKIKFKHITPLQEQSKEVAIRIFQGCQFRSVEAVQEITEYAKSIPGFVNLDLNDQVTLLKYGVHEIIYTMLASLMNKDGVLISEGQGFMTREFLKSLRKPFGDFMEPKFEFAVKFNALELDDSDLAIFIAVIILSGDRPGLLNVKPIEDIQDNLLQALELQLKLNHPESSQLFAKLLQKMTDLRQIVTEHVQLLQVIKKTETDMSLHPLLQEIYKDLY
T1 sequence (P19793 whole entry): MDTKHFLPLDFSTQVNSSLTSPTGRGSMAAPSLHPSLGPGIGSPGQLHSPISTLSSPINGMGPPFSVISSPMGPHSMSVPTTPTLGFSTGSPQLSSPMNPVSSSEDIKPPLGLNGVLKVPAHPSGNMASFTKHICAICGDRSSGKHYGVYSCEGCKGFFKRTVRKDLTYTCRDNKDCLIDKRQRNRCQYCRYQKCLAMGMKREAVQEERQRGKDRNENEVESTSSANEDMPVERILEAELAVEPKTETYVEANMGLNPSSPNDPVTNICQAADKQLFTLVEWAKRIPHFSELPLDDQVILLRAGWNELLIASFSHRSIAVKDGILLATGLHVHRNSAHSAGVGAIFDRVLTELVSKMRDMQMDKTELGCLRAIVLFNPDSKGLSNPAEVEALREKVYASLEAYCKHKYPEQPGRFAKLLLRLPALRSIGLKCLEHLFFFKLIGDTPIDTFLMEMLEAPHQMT

[10] = species: Rattus norvegicus; assay: Effective dose for 25% reduction in glucose-lowering activity in Wistar fatty rats; format: functional; procedure, shortened: as §3
[11] = Rattus norvegicus, Plasma, read-out: ED25

Structure (SMILES) | Activity [1] | Activity [2] | Activity [3] | Activity [4] | further results
Cc1oc(-c2cc3ccccc3s2)nc1COc1ccc(CCCC2OC(=O)NC2=O)cc1 (centres undefined) | 24 | 25 | 48 | 62 | –
Cc1oc(-c2ccco2)nc1COc1ccc(CCCC2OC(=O)NC2=O)cc1 (centres undefined) | – | 38 | 61 | 58 | –
Cc1oc(-c2cc3ccccc3o2)nc1COc1ccc(CCCC2OC(=O)NC2=O)cc1 (centres undefined) | 12 | 27 | 47 | 71 | –
Cc1oc(-c2ccccc2)nc1CCOc1ccc(CCC2SC(=O)NC2=O)cc1 (centres undefined) | – | – | 14 | 32 | –
Cc1oc(-c2ccccc2)nc1COc1ccc(/C=C/C=C2/OC(=O)NC2=O)cc1 | – | – | 23 | 29 | –
Cc1oc(-c2ccccc2)nc1CCOc1ccc(CCCCCC2OC(=O)NC2=O)cc1 (centres undefined) | – | – | 23 | 17 | –
O=C1NC(=O)C(CCCc2ccc(OCc3coc(-c4ccccc4)n3)cc2)O1 (centres undefined) | – | – | 44 | – | –
Cc1oc(-c2ccccc2)nc1COc1ccc(CCCC2SC(=O)NC2=O)cc1 (centres undefined) | <10 | <10 | 48 | 37 | –
Cc1oc(-c2ccccc2)nc1COc1ccc(CCC2OC(=O)NC2=O)cc1 (centres undefined) | 13 | 28 | 63 | 60 | ED25 [5]: 1.31 mg/kg/day
Cc1oc(-c2ccccc2)nc1COc1cccc(CCCC2OC(=O)NC2=O)c1 (centres undefined) | – | – | 32 | – | Activity [6]: 47
Cc1oc(-c2ccccc2)nc1CCOc1ccc(CCCCC2OC(=O)NC2=O)cc1 (centres undefined) | – | – | 27 | 27 | –
CC1(COc2ccc(CC3SC(=O)NC3=O)cc2)CCCCC1 (centres undefined) [CIGLITAZONE] | – | – | – | – | ED25 [7]: 25 mg/kg/day
Cc1oc(-c2ccccc2)nc1CCOc1ccc(CCC2OC(=O)NC2=O)cc1 (centres undefined) | 15 | 18 | 56 | 53 | ED25 [5]: 4.83 mg/kg/day
Cc1oc(-c2ccccc2)nc1COc1ccc(CCCCC2OC(=O)NC2=O)cc1 (centres undefined) | – | – | 43 | 51 | –
Cc1sc(-c2ccccc2)nc1COc1ccc(CCCC2OC(=O)NC2=O)cc1 (centres undefined) | 17 | 15 | 43 | 58 | ED25 [8, 11]: 0.5 mg/kg/day; EC50 [9]: 813 nM
Cc1oc(-c2ccccc2)nc1COc1ccc(CCCCCC2OC(=O)NC2=O)cc1 (centres undefined) | – | – | 45 | 59 | –
Cc1oc(-c2ccccc2)nc1COc1ccc(CCC2SC(=O)NC2=O)cc1 (centres undefined) | – | – | 24 | 15 | –
Cc1oc(-c2ccccc2)nc1COc1ccc(CCCCCC2SC(=O)NC2=O)cc1 (centres undefined) | – | – | 19 | <10 | –

Structure (SMILES) | Activity [1] | Activity [2] | Activity [3] | Activity [4] | further results
COc1cc(CCCC2OC(=O)NC2=O)ccc1OCc1nc(-c2ccccc2)oc1C (centres undefined) | – | 48 | 61 | 75 | –
COc1cc(CCCC2OC(=O)NC2=O)ccc1OCc1nc(-c2ccco2)oc1C (single isomer, unassigned; (-)) | < 10 | – | <10 | – | ED25 [8]: 0.362 mg/kg/day; EC50 [9]: 35.4 nM
Cc1sc(-c2ccccc2)nc1COc1ccc(CCCC2OC(=O)NC2=O)cc1 (single isomer, unassigned; (-)) | – | – | – | – | EC50 [9]: > 1000 nM; ED25 [10]: 3 mg/kg/day
Cc1oc(-c2ccccc2)nc1COc1ccc(CCCC2OC(=O)NC2=O)cn1 (centres undefined) | 69 | 53 | 54 | 82 | ED25 [8, 11]: 0.048 mg/kg/day; EC50 [9]: 16.5 nM
COc1cc(CCCC2OC(=O)NC2=O)ccc1OCc1nc(-c2ccco2)oc1C (stereo in doubt; 64) | < 10 | 39 | 58 | 74 | ED25 [8]: 0.069 mg/kg/day; EC50 [9]: 24.1 nM
Cc1oc(-c2ccccc2)nc1COc1ccccc1CCCC1OC(=O)NC1=O (centres undefined) | – | – | 11 | – | Activity [6]: 33
Cc1oc(-c2ccccc2)nc1COc1ccc(CCCC2OC(=O)NC2=O)cc1 (centres undefined) | 55 | 53 | 61 | 83 | ED25 [8, 11]: 0.078 mg/kg/day; EC50 [9]: 119 nM; ED25 [5]: 0.402 mg/kg/day
COc1cc(CCCC2SC(=O)NC2=O)ccc1OCc1nc(-c2ccccc2)oc1C (centres undefined) | 24 | 12 | 54 | 58 | ED25 [5]: 3.17 mg/kg/day
Cc1oc(-c2ccc3ccccc3c2)nc1COc1ccc(CCCC2OC(=O)NC2=O)cc1 (centres undefined) | 40 | 45 | 55 | 72 | ED25 [8, 11]: 0.178 mg/kg/day; EC50 [9]: 29.3 nM
Cc1oc(-c2ccccc2)nc1CCCc1ccc(CCCC2OC(=O)NC2=O)cc1 (centres undefined) | – | – | 22 | 19 | –
Cc1oc(-c2ccccc2)nc1CCOc1ccc(CCCC2OC(=O)NC2=O)cc1 (centres undefined) | 26 | 11 | 49 | 41 | ED25 [5]: 2.91 mg/kg/day
COc1cc(CCCC2OC(=O)NC2=O)ccc1OCc1nc(-c2ccco2)oc1C (stereo in doubt; (+)-64) | 32 | 45 | – | – | ED25 [8]: 0.05 mg/kg/day; EC50 [9]: 8.87 nM
Cc1oc(-c2ccccc2)nc1CCC(O)c1ccc(CCCC2OC(=O)NC2=O)cc1 (centres undefined) | – | – | 23 | 22 | –
Cc1oc(-c2ccccc2)nc1COc1ccc(CCCCC2SC(=O)NC2=O)cc1 (centres undefined) | – | – | 22 | 21 | –
Cc1oc(-c2ccccc2)nc1CCCOc1ccc(CC2OC(=O)NC2=O)cc1 (centres undefined) | – | – | 30 | 25 | –
Cc1oc(-c2cccc3ccccc23)nc1COc1ccc(CCCC2OC(=O)NC2=O)cc1 (centres undefined) | – | – | 23 | – | –
Cc1oc(-c2ccccc2)nc1CCC(=O)c1ccc(CCCC2OC(=O)NC2=O)cc1 (centres undefined) | – | – | 32 | 17 | –
Cc1oc(-c2ccccc2)nc1CCOc1ccc(/C=C/C=C2\SC(=O)NC2=O)cc1 | – | – | 13 | 13 | –
